ChEMBL document CHEMBL4346667 (Eur J Med Chem, 2019)

What was measured:
Format in all cases: functional
[1] = tested on: MCF7; experiment: Induction of apoptosis in human MCF7 cells assessed as viable cells at 50 uM after 48 hrs by Annexin V-FITC/propidium iodide staining-based flow cytometric analysis (reference value: 87.9%); conditions: MCF7, 48 h, read-out: Activity
[2] = tested on: MCF7; experiment: Induction of apoptosis in human MCF7 cells assessed as necrotic cells at 10 uM after 24 hrs by Annexin V-FITC/propidium iodide staining-based flow cytometric analysis (reference value: 0.2%)
[3] = tested on: MCF7; experiment: Induction of apoptosis in human MCF7 cells assessed as viable cells at 5 uM after 48 hrs by Annexin V-FITC/propidium iodide staining-based flow cytometric analysis (reference value: 87.9%); conditions: MCF7, 48 h, read-out: Activity
[4] = tested on: MCF7; experiment: Induction of apoptosis in human MCF7 cells assessed as necrotic cells at 50 uM after 24 hrs by Annexin V-FITC/propidium iodide staining-based flow cytometric analysis (reference value: 0.1%)
[5] = tested on: MCF7; experiment: Induction of apoptosis in human MCF7 cells assessed as late apoptotic cells at 1 uM after 48 hrs by Annexin V-FITC/propidium iodide staining-based flow cytometric analysis (reference value: 2.8%)
How it was run: (§1)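 Log-phase cells seeded in 6-well plates and treated after adhesion; incubated in cycles of 6 h on/6 h off up to 48 h. Collected after PBS washes and trypsin, resuspended in Ca2+-enriched binding buffer. Stained with annexin V (1 µg/mL) plus PI (0.5 µg/mL) 15 min in the dark at room temperature. 10,000 events, FL1 vs FL2. At least three repeats.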

[6] = tested on: MCF7; experiment: Induction of apoptosis in human MCF7 cells assessed as necrotic cells at 50 uM after 24 hrs by Annexin V-FITC/propidium iodide staining-based flow cytometric analysis (reference value: 0.2%)
[7] = tested on: MCF7; experiment: Induction of apoptosis in human MCF7 cells assessed as viable cells at 5 uM after 24 hrs by Annexin V-FITC/propidium iodide staining-based flow cytometric analysis (reference value: 92.1%); conditions: MCF7, 24 h, read-out: Activity
[8] = tested on: MCF7; experiment: Induction of apoptosis in human MCF7 cells assessed as early apoptotic cells at 10 uM after 6 hrs by Annexin V-FITC/propidium iodide staining-based flow cytometric analysis (reference value: 2%); how it was run: as §1
[9] = tested on: MCF7; experiment: Induction of apoptosis in human MCF7 cells assessed as viable cells at 25 uM after 24 hrs by Annexin V-FITC/propidium iodide staining-based flow cytometric analysis (reference value: 92.1%); conditions: MCF7, 24 h, read-out: Activity
[10] = tested on: MCF7; experiment: Induction of apoptosis in human MCF7 cells assessed as late apoptotic cells at 25 uM after 6 hrs by Annexin V-FITC/propidium iodide staining-based flow cytometric analysis (reference value: 4.7%); how it was run: as §1
[11] = tested on: MCF7; experiment: Induction of apoptosis in human MCF7 cells assessed as early apoptotic cells at 25 uM after 24 hrs by Annexin V-FITC/propidium iodide staining-based flow cytometric analysis (reference value: 2.1%); how it was run: as §1
[12] = tested on: MCF7; experiment: Induction of apoptosis in human MCF7 cells assessed as necrotic cells at 10 uM after 6 hrs by Annexin V-FITC/propidium iodide staining-based flow cytometric analysis (reference value: 0.5%)
[13] = tested on: MCF7; experiment: Induction of apoptosis in human MCF7 cells assessed as late apoptotic cells at 5 uM after 48 hrs by Annexin V-FITC/propidium iodide staining-based flow cytometric analysis (reference value: 2.8%); how it was run: as §1
[14] = tested on: MCF7; experiment: Induction of apoptosis in human MCF7 cells assessed as early apoptotic cells at 1 uM after 24 hrs by Annexin V-FITC/propidium iodide staining-based flow cytometric analysis (reference value: 2.1%); how it was run: as §1
[15] = tested on: MCF7; experiment: Induction of apoptosis in human MCF7 cells assessed as early apoptotic cells at 25 uM after 6 hrs by Annexin V-FITC/propidium iodide staining-based flow cytometric analysis (reference value: 2%); how it was run: as §1
[16] = tested on: MCF7; experiment: Induction of apoptosis in human MCF7 cells assessed as viable cells at 1 uM after 48 hrs by Annexin V-FITC/propidium iodide staining-based flow cytometric analysis (reference value: 87.9%); conditions: MCF7, 48 h, read-out: Activity
[17] = tested on: MCF7; experiment: Induction of apoptosis in human MCF7 cells assessed as late apoptotic cells at 25 uM after 24 hrs by Annexin V-FITC/propidium iodide staining-based flow cytometric analysis (reference value: 5.6%); how it was run: as §1
[18] = tested on: MCF7; experiment: Induction of apoptosis in human MCF7 cells assessed as necrotic cells at 5 uM after 24 hrs by Annexin V-FITC/propidium iodide staining-based flow cytometric analysis (reference value: 0.1%)
[19] = tested on: MCF7; experiment: Induction of apoptosis in human MCF7 cells assessed as viable cells at 10 uM after 24 hrs by Annexin V-FITC/propidium iodide staining-based flow cytometric analysis (reference value: 92.1%); conditions: MCF7, 24 h, read-out: Activity
[20] = tested on: MCF7; experiment: Induction of apoptosis in human MCF7 cells assessed as viable cells at 5 uM after 6 hrs by Annexin V-FITC/propidium iodide staining-based flow cytometric analysis (reference value: 92.8%); conditions: MCF7, 6 h, read-out: Activity
[21] = tested on: MCF7; experiment: Induction of apoptosis in human MCF7 cells assessed as early apoptotic cells at 50 uM after 24 hrs by Annexin V-FITC/propidium iodide staining-based flow cytometric analysis (reference value: 2.1%); how it was run: as §1
[22] = tested on: MCF7; experiment: Induction of apoptosis in human MCF7 cells assessed as late apoptotic cells at 10 uM after 48 hrs by Annexin V-FITC/propidium iodide staining-based flow cytometric analysis (reference value: 2.8%); how it was run: as §1
[23] = tested on: MCF7; experiment: Induction of apoptosis in human MCF7 cells assessed as early apoptotic cells at 50 uM after 6 hrs by Annexin V-FITC/propidium iodide staining-based flow cytometric analysis (reference value: 2%); how it was run: as §1
[24] = tested on: MCF7; experiment: Induction of apoptosis in human MCF7 cells assessed as necrotic cells at 10 uM after 24 hrs by Annexin V-FITC/propidium iodide staining-based flow cytometric analysis (reference value: 0.1%)
[25] = tested on: MCF7; experiment: Induction of apoptosis in human MCF7 cells assessed as viable cells at 50 uM after 24 hrs by Annexin V-FITC/propidium iodide staining-based flow cytometric analysis (reference value: 92.1%); conditions: MCF7, 24 h, read-out: Activity
[26] = tested on: MCF7; experiment: Induction of apoptosis in human MCF7 cells assessed as viable cells at 10 uM after 48 hrs by Annexin V-FITC/propidium iodide staining-based flow cytometric analysis (reference value: 87.9%); conditions: MCF7, 48 h, read-out: Activity
[27] = tested on: MCF7; experiment: Induction of apoptosis in human MCF7 cells assessed as necrotic cells at 5 uM after 6 hrs by Annexin V-FITC/propidium iodide staining-based flow cytometric analysis (reference value: 0.5%)
[28] = tested on: MCF7; experiment: Induction of apoptosis in human MCF7 cells assessed as necrotic cells at 1 uM after 24 hrs by Annexin V-FITC/propidium iodide staining-based flow cytometric analysis (reference value: 0.2%)
[29] = tested on: MCF7; experiment: Induction of apoptosis in human MCF7 cells assessed as viable cells at 1 uM after 24 hrs by Annexin V-FITC/propidium iodide staining-based flow cytometric analysis (reference value: 92.1%); conditions: MCF7, 24 h, read-out: Activity
[30] = tested on: MCF7; experiment: Induction of apoptosis in human MCF7 cells assessed as late apoptotic cells at 1 uM after 6 hrs by Annexin V-FITC/propidium iodide staining-based flow cytometric analysis (reference value: 4.7%); how it was run: as §1
[31] = tested on: MCF7; experiment: Induction of apoptosis in human MCF7 cells assessed as late apoptotic cells at 5 uM after 24 hrs by Annexin V-FITC/propidium iodide staining-based flow cytometric analysis (reference value: 5.6%); how it was run: as §1

COc1cc([C@@H]2c3cc4c(cc3[C@@H](O[C@@H]3O[C@@H]5CO[C@@H](C)O[C@H]5[C@H](O)[C@H]3O)[C@H]3COC(=O)[C@H]23)OCO4)cc(OC)c1O [ETOPOSIDE]
viability at 50 µM [1]: 29.8%
Activity [2]: 0.8%
viability at 5 µM [3]: 21.7%
Activity [4]: 0.9%
Activity [5]: 6%
Activity [6]: 1%
viability at 5 µM [7]: 84.2%
Activity [8]: 2.2%
viability at 25 µM [9]: 81.1%
Activity [10]: 6.7%
Activity [11]: 10.4%
Activity [12]: 1%
Activity [13]: 15.1%
Activity [14]: 2.2%
Activity [15]: 1.9%
viability at 1 µM [16]: 79.1%
Activity [17]: 7.7%
Activity [18]: 1.2%
viability at 10 µM [19]: 73.9%
viability at 5 µM [20]: 89.7%
Activity [21]: 12.4%
Activity [22]: 17.5%
Activity [23]: 2.9%
Activity [24]: 1.4%
viability at 50 µM [25]: 73.9%
viability at 10 µM [26]: 20.7%
Activity [27]: 0.6%
Activity [28]: 0.2%
viability at 1 µM [29]: 90.7%
Activity [30]: 7.1%
Activity [31]: 8.4%
